Reference: ChEMBL document CHEMBL1156731, “Antifungal activity of synthetic di(hetero)arylamines based on the benzo[b]thiophene moiety” (2008)
Values after ≈ are worked out from the molar mass of the structure shown. Active and inactive are the calls of the source. The calls are words filed in the database; no cut-off is given here.

Tests used:
[1] = test system: Pichia kudriavzevii; assay: Antifungal activity against Candida krusei ATCC 6258 after 48 hrs by broth macrodilution method; assay type: functional; settings: ATCC 6258, 48 h
How it was run: (§1)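 Yeasts grown 1 day on SDA at 37 °C, subcultured, suspended in saline and diluted in MOPS-buffered RPMI 1640 (pH 7.0) to 1-2 × 10^3 CFU/mL. Broth macrodilution per CLSI M27-A2, twofold dilutions 200-0.8 µg/mL (DMSO ≤2% final), aerobic, 37 °C, 48 h. MIC = 80% turbidity reduction vs drug-free control; MFC from SDA subculture at 37 °C. Three independent experiments in duplicate.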

[2] = test system: Candida tropicalis; assay: Antifungal activity against Candida tropicalis ATCC 13803 after 48 hrs by broth macrodilution method; assay type: functional; settings: ATCC 13803, 48 h; how it was run: as §1
[3] = test system: Candida albicans; assay: Antifungal activity against Candida albicans D5 after 48 hrs by broth macrodilution method; assay type: functional; how it was run: as §1
[4] = test system: Nakaseomyces glabratus; assay: Antifungal activity against Candida glabrata D10R after 48 hrs by broth macrodilution method; assay type: functional
How it was run: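 Broth macrodilution per CLSI M27-A2 (minor modifications). Inoculum 1-2 × 10^3 CFU/mL in RPMI 1640 with L-glutamine, MOPS-buffered 0.165 M, pH 7.0. Twofold dilutions 200-0.8 µg/mL from DMSO stock (final DMSO ≤2%). Aerobic, 37 °C, 48 h. MIC = lowest concentration giving 80% turbidity reduction versus drug-free control. Three independent experiments in duplicate.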

[5] = test system: Epidermophyton floccosum; assay: Antifungal activity against Epidermophyton floccosum FF9 after 5 days by broth macrodilution method; assay type: functional; settings: 120 h
How it was run: (§2)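 Dermatophytes grown 5 days on SDA at 30 °C, subcultured. Conidial suspensions in saline were adjusted in MOPS-buffered RPMI 1640 (pH 7.0) to 1-2 × 10^4 CFU/mL. Macrodilution adapted from CLSI M38-A with 200-0.8 µg/mL twofold dilutions (DMSO ≤2%), incubated at 30 °C for 5 days. MIC at 80% turbidity reduction vs control; MFC by SDA subculture at 30 °C. Triplicate experiments in duplicate.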

[6] = test system: Trichophyton rubrum; assay: Antifungal activity against Trichophyton rubrum FF5 after 5 days by broth macrodilution method; assay type: functional; settings: 120 h; how it was run: as §2
[7] = test system: Trichophyton mentagrophytes; assay: Antifungal activity against Trichophyton mentagrophytes FF7 after 5 days by broth macrodilution method; assay type: functional; settings: 120 h; how it was run: as §2
[8] = test system: Microsporum canis; assay: Antifungal activity against Microsporum canis FF1 after 5 days by broth macrodilution method; assay type: functional; settings: 120 h; how it was run: as §2
[9] = test system: Nannizzia gypsea; assay: Antifungal activity against Microsporum gypseum FF3 after 5 days by broth macrodilution method; assay type: functional; settings: 120 h; how it was run: as §2
[10] = test system: Aspergillus flavus; assay: Antifungal activity against Aspergillus flavus F44 after 3 days by broth macrodilution method; assay type: functional; settings: 72 h
How it was run: (§3)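 Aspergillus inoculum from 3-day SDA subcultures at 30 °C; conidial suspension in 0.85% saline, diluted in RPMI 1640 (L-glutamine, no bicarbonate, 0.165 M MOPS, pH 7.0) to 1-2 × 10^4 CFU/mL. Twofold dilutions 200-0.8 µg/mL from DMSO stock (final DMSO ≤2%); macrodilution per CLSI M38-A, 30 °C, 3 days. MIC = lowest concentration giving 80% turbidity reduction vs drug-free control; MFC by subculture on SDA. Three independent experiments in duplicate.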

[11] = test system: Aspergillus fumigatus; assay: Antifungal activity against Aspergillus fumigatus ATCC 46645 after 3 days by broth macrodilution method; assay type: functional; settings: ATCC 46645, 72 h; how it was run: as §3
[12] = test system: Aspergillus niger; assay: Antifungal activity against Aspergillus niger ATCC 16404 after 3 days by broth macrodilution method; assay type: functional; settings: ATCC 16404, 72 h; how it was run: as §3
[13] = test system: Candida albicans; assay: Antifungal activity against Candida albicans ATCC 10231 after 48 hrs by broth macrodilution method; assay type: functional; settings: ATCC 10231, 48 h; how it was run: as §1
[14] = test system: Candida albicans; assay: Inhibition of germ tube formation in Candida albicans ATCC 10231 after 3 hrs by hemocytometer; assay type: functional, organism-based
How it was run: (§4)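 Overnight SDA cultures (37 °C) were suspended in NYP medium (N-acetylglucosamine 10^-3 mol/L, YNB 3.35 g/L, proline 10^-3 mol/L, NaCl 4.5 g/L, pH 6.7) at (1.0 ± 0.2) × 10^6 CFU/mL. Compound added at 1/2, 1/4 and 1/8 MIC (1% DMSO final), 3 h at 37 °C. 100 cells counted by hemocytometer; germ tube at least blastospore diameter, pseudohyphae excluded. Mean ± SD, three experiments.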

[15] = test system: Candida albicans; assay: Inhibition of germ tube formation in Candida albicans D5 after 3 hrs by hemocytometer; assay type: functional, organism-based; how it was run: as §4
[16] = test system: Candida albicans; assay: Inhibition of germ tube formation in Candida albicans M1 after 3 hrs by hemocytometer; assay type: functional, organism-based; how it was run: as §4

Structure (SMILES) | MFC [1] [µg/mL] | MIC [1] [µg/mL] | MFC [2] [µg/mL] | MIC [2] [µg/mL] | MFC [3] [µg/mL] | MIC [3] [µg/mL] | MFC [4] [µg/mL] | MIC [4] [µg/mL] | MFC [5] [µg/mL] | MIC [5] [µg/mL] | MFC [6] [µg/mL] | MIC [6] [µg/mL] | MFC [7] [µg/mL] | MIC [7] [µg/mL] | MFC [8] [µg/mL] | MIC [8] [µg/mL] | MFC [9] [µg/mL] | MIC [9] [µg/mL] | MFC [13] [µg/mL] | MIC [13] [µg/mL] | other results
CCOC(=O)c1sc2ccccc2c1Nc1ccc(OC)cc1 | > 200 | > 200 | > 200 | > 200 | > 200 | > 200 | > 200 | > 200 | > 200 | > 200 | > 200 | > 200 | > 200 | > 200 | > 200 | > 200 | > 200 | > 200 | > 200 | > 200 | MFC [10]: > 200 µg/mL; MIC [10]: > 200 µg/mL; MFC [11]: > 200 µg/mL; MIC [11]: > 200 µg/mL; MFC [12]: > 200 µg/mL; MIC [12]: > 200 µg/mL
OC(Cn1cncn1)(Cn1cncn1)c1ccc(F)cc1F [FLUCONAZOLE] | 64 (≈ 209 µM) | 64 (≈ 209 µM) | > 128 | 4 (≈ 13.1 µM) | > 128 | > 128 | 32 (≈ 104 µM) | 32 (≈ 104 µM) | 16 (≈ 52.2 µM) | 16 (≈ 52.2 µM) | 32 (≈ 104 µM) | 16 (≈ 52.2 µM) | 32 (≈ 104 µM) | 16 (≈ 52.2 µM) | 128 (≈ 418 µM) | 128 (≈ 418 µM) | > 128 | > 128 | > 128 | 1 (≈ 3.27 µM) | 
CCOC(=O)c1sc2ccccc2c1Nc1ccc(F)cc1 | > 200 | > 200 | > 200 | > 200 | > 200 | > 200 | > 200 | > 200 | > 200 | > 200 | > 200 | > 200 | > 200 | > 200 | > 200 | > 200 | > 200 | > 200 | > 200 | > 200 | MFC [10]: > 200 µg/mL; MIC [10]: > 200 µg/mL; MFC [11]: > 200 µg/mL; MIC [11]: > 200 µg/mL; MFC [12]: > 200 µg/mL; MIC [12]: > 200 µg/mL
CCOC(=O)c1sc2ccccc2c1Nc1ccc(O)cc1 | > 200 | > 200 | > 200 | > 200 | > 200 | > 200 | > 200 | > 200 | 12.5 (≈ 39.9 µM) | 3.13 (≈ 9.99 µM) | 6.25 (≈ 19.9 µM) | 6.25 (≈ 19.9 µM) | 6.25 (≈ 19.9 µM) | 6.25 (≈ 19.9 µM) | 1.56 (≈ 4.98 µM) | 1.56 (≈ 4.98 µM) | 12.5 (≈ 39.9 µM) | 6.25 (≈ 19.9 µM) | > 200 | > 200 | MFC [10]: > 200 µg/mL; MIC [10]: > 200 µg/mL; MFC [11]: > 200 µg/mL; MIC [11]: > 200 µg/mL; MFC [12]: > 200 µg/mL; MIC [12]: > 200 µg/mL
CCOC(=O)c1sc2ccccc2c1Nc1ccc(OC)cc1OC | > 200 | > 200 | > 200 | > 200 | > 200 | > 200 | > 200 | > 200 | > 200 | > 200 | > 200 | > 200 | > 200 | > 200 | > 200 | > 200 | > 200 | > 200 | > 200 | > 200 | MFC [10]: > 200 µg/mL; MIC [10]: > 200 µg/mL; MFC [11]: > 200 µg/mL; MIC [11]: > 200 µg/mL; MFC [12]: > 200 µg/mL; MIC [12]: > 200 µg/mL
CCOC(=O)c1sc2ccccc2c1Nc1ccc(O)cc1O | > 50 | 25 (≈ 75.9 µM) | > 50 | 50 (≈ 152 µM) | > 50 | 25 (≈ 75.9 µM) | > 50 | 25 (≈ 75.9 µM) | 12.5 (≈ 38 µM) | 6.25 (≈ 19 µM) | 25 (≈ 75.9 µM) | 12.5 (≈ 38 µM) | 25 (≈ 75.9 µM) | 12.5 (≈ 38 µM) | 12.5 (≈ 38 µM) | 12.5 (≈ 38 µM) | 25 (≈ 75.9 µM) | 12.5 (≈ 38 µM) | > 200 | 25 (≈ 75.9 µM) | MFC [10]: > 100 µg/mL; MIC [10]: > 100 µg/mL; MFC [11]: > 100 µg/mL; MIC [11]: > 100 µg/mL; MFC [12]: > 100 µg/mL; MIC [12]: > 100 µg/mL; Activity [14]: Active; Activity [15]: Active; Activity [16]: Active
CCOC(=O)c1sc2ccccc2c1Nc1cccnc1 | > 200 | > 200 | > 200 | > 200 | > 200 | > 200 | > 200 | > 200 | > 50 | 6.25 (≈ 20.9 µM) | > 50 | 3.13 (≈ 10.5 µM) | > 50 | 3.13 (≈ 10.5 µM) | > 50 | 3.13 (≈ 10.5 µM) | > 50 | 6.25 (≈ 20.9 µM) | > 200 | > 200 | MFC [10]: > 200 µg/mL; MIC [10]: > 200 µg/mL; MFC [11]: > 200 µg/mL; MIC [11]: > 200 µg/mL; MFC [12]: > 200 µg/mL; MIC [12]: > 200 µg/mL
